Test results taken from ChEMBL document CHEMBL4513216, “Probing the Open Global Health Chemical Diversity Library for Multistage-Active Starting Points for Next-Generation Antimalarials” (ACS Infect Dis, 2020).

Test: Toxicity liver stage against HepG2, at 10uM
Format: cell-based
Set-up: test concentration 10 uM, cell line HepG2-A16-CD81EGFP
Conditions: human, HepG2-A16-CD81EGFP cells; read-out: INHIBITION
Method in brief: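 Uninfected HepG2-A16-CD81EGFP cells, 3 × 10^3 per well, 1536-well, plated on prespotted compound at 10 μM final, parasite-free screening media added to match infected plates; puromycin 10 μM positive, DMSO 0.5% negative; run in parallel with 48 h PbLuc assay at 37 °C, 5% CO2; viability by CellTiter-Glo luminescence, normalized to controls.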

| SMILES | cytotoxicity at 10 µM [%] |
| --- | --- |
| CC(C)(C)CN1Cc2cc3c(cc2NCCC1=O)OCO3 | -84.3 |
| COC(=O)COn1c(OC)nc2ccccc2c1=O | -4.73 |
| O=C1CSC(c2ccncc2)c2c(n(C3CCOCC3)[nH]c2=O)N1 (stereo not drawn) | -19.4 |
| CCOC(=O)NCCC(O)c1ccoc1 (stereo not drawn) | -10.5 |
| COc1ncnc2c1CCN(C(=O)Cc1cccc(F)c1)CC2 | 3.88 |
| CC(C)Nc1ccc2c(c1)C1(CCOCC1)C(=O)N2c1ccsc1 | 11 |
| CCN1CCOCC2(CCCN(c3nncs3)C2)C1 (stereo not drawn) | 8.28 |
| CCc1ccc(C(=O)N2CCCn3nnc(Cn4cccn4)c3C2)cc1 | 7.8 |
| CC(C)COc1ccc(C2SCC(=O)Nc3c2c(=O)[nH]n3C(C)C)cc1 (stereo not drawn) | 8.74 |
| O=S(=O)(Nc1ccc(Oc2ccc3c(c2)OCO3)cc1)N1CCCCC1 | -29.3 |
| COC(=O)C1CCN(C(=O)c2nnc3ccc(Cl)cc3n2)CC1 | 12.3 |
| COCCNC(=O)c1cc(C(C)C)nc(N2CCCCC2)n1 | 9.04 |
| CC(C)c1cc(C(=O)NCCCN(C)C)nc(N2CCCC2)n1 | 8.49 |
| Cc1ccccc1OC1CCN(CC(=O)Nc2c(C)nn(C)c2C)CC1 | 0.919 |
| Fc1cccc(Oc2nccnc2C2CCN(C3CCOCC3)CC2)c1 | 6.62 |
| Cc1cc(C(=O)N2Cc3ccccc3OC3(CCOCC3)C2)nc(N)n1 | -0.928 |
| COCCNC(=O)N1CCSC2(CCCCC2)C1 | 2.07 |
| COc1cccc(SCCCn2cnc3c(N)ncnc32)c1 | 11.7 |
| Cc1nc(C)c(C(=O)N2CCc3cc(F)ccc3C2C)o1 (stereo not drawn) | 10.5 |
| CN(Cc1ccc(F)cc1F)Cc1cc2c(cc1Br)OCCO2 | -111 |
| O=C(O)c1ccn(-c2cccc(NC(=O)c3ccccc3Cl)c2)n1 | -139 |
| CCC(c1ccccc1)N1CCN(CCO)CC1 (stereo not drawn) | -1.19 |
| Cc1cccc(C)c1NC(=O)c1cc(S(N)(=O)=O)c(C)o1 | -4.27 |

| SMILES | cytotoxicity at 10 µM [%] |
| --- | --- |
| COC(=O)CC1CN(Cc2ccn(-c3ccc(F)cc3)n2)CCO1 (stereo not drawn) | -7.83 |
| COC(=O)C(C)N(Cc1cc(C)on1)C1CC1 (stereo not drawn) | 0.91 |
| CCS(=O)(=O)N1CCc2c(cccc2NCc2nc(C)c(C)o2)C1 | -46.9 |
| COCc1nc(C(=O)NS(=O)(=O)c2ccc(OC)c(C)c2)cs1 | 1.06 |
| CN(CCCNC(=O)c1ccccc1F)CC(F)(F)F | -9.25 |
| Cc1ccoc1CNCc1nnc2n1CC(C(F)(F)F)CC2 (stereo not drawn) | 14.3 |
| Clc1cccc(CNC2CCN(CCc3ccncc3)CC2)c1 | -5.62 |
| COc1cc(CN(C)C(=O)NCCNC(=O)C2CC2)ccc1SC | -3.73 |
| CC(NCc1ccco1)c1nnc2n1CCCC2 (stereo not drawn) | -2.34 |
| CC(Sc1nnnn1C1CCOCC1)C(F)(F)F (stereo not drawn) | 11.5 |
| CCc1ncc2c(n1)CN(Cc1nc3c(F)cccc3[nH]1)CC2 | 19 |
| OC(COCc1ccccc1)CSc1nnc(C2CC2)n1C1CC1 (stereo not drawn) | 4.93 |
| CN(Cc1cnn(C)c1)S(=O)(=O)N1CCCC1c1ccco1 (stereo not drawn) | -5.78 |
| Cc1ccccc1-c1noc(CNc2ccc(F)cc2OCCO)n1 | -41.7 |
| O=C(CCCc1nc(C2CC2)no1)N1CCCC(c2ccn[nH]2)C1 (stereo not drawn) | 12 |
| COc1cc2c(c(OC)c1OC)CCN(CCn1cncn1)CC2 | 11.5 |
| CCc1cnc(CCNC(=O)N2CCCC(c3ncc[nH]3)C2)s1 (stereo not drawn) | -4.15 |
| CN(CCNC(=O)Nc1ccn(C)n1)Cc1ccc(F)cc1 | 8.16 |
| Cc1cc(C(=O)NCCN2CCCCC2C)nn1C(C)(C)C (stereo not drawn) | 1.57 |
| Cc1cc(NC(=O)N(CCC#N)CCCN(C)C)ccc1F | -57.7 |
| CC(C)n1cc(CN2CCCN(C(=O)c3ccc[nH]3)CC2)cn1 | 3.59 |
| O=C(NCCc1cccc(F)c1)c1nc2c(s1)CCCN2C(=O)C1CC1 | -91.4 |
| CO[C@@H]1CO[C@@]2(CCCN(C(=O)C3CC=CC3)C2)C1 | -105 |

| SMILES | cytotoxicity at 10 µM [%] |
| --- | --- |
| CCN1CCC2(CC1)CC(CC(=O)N(C)C)c1ccc(F)cc12 (stereo not drawn) | -98.6 |
| COC[C@@H]1CCC[C@@]12CN(C(=O)N1CCCC1)CCO2 | -101 |
| O=C(C1CCOCC1)N1C[C@H]2CCC[C@@]2(COCc2ccccn2)C1 | -112 |
| Cn1nnc2c1CCN(S(C)(=O)=O)C2COCc1ccccc1 (stereo not drawn) | -100 |
| COc1cc(-c2cnnc(NCCSC)n2)cc(OC)c1OC | 3.98 |
| COc1ncccc1-c1cc(C(N)=O)ccn1 | 7.81 |
| COC(=O)[C@@H]1CCCN1C(=O)c1cn(C/C=C/c2ccccc2)nn1 | 3.61 |
| O=C1NC2(CCN(CCc3ccccc3)CC2)CC1c1ccccc1 (stereo not drawn) | -48.6 |
| O=C(Nc1ccccc1N1CCOC1=O)N1CCSCC1 | 3.15 |
| CCc1nnc(CN(C)C(=O)C(CC)n2c(CC)nc3ccccc32)o1 (stereo not drawn) | -4.27 |
| CC(C)c1noc(-c2ccc(NCCCN3CCCC(O)C3)nc2)n1 (stereo not drawn) | -6.87 |
| c1ccc(CCCN2CCCN(c3ncnc4[nH]ccc34)CC2)cc1 | -5.86 |
| COCCN1CCN(Cc2ccc(Cl)cc2)[C@H]2CS(=O)(=O)C[C@H]21 | -4.01 |
| CN(C)Cc1ccccc1CN(C)c1ncnc2[nH]ccc12 | 8.11 |
| CC(C)N1CCC(CC(=O)NC(C(=O)O)c2cc(F)ccc2F)CC1 (stereo not drawn) | 1.18 |
| CC(=O)c1cc(CN2C[C@@H](NS(=O)(=O)N(C)C)[C@H](C(C)C)C2)cs1 | -7.79 |
| OCC1(O)CCCN(Cc2ccccc2OCCc2ccccc2)CC1 (stereo not drawn) | -45.4 |
| CCC(=O)c1ccc(OCC(=O)NCC2CC(CC)=NO2)cc1 (stereo not drawn) | -41.7 |
| COc1cc(-c2cc(C3CCOC3)c(C#N)c(N)n2)ccc1O (stereo not drawn) | -0.412 |
| CCOc1ccc(-n2nc(C)c(CC(C)=O)c2C)cc1C(N)=O | 7.09 |
| CCNC(=O)C1CCN(c2cc(CC)nc3ccnn23)C1 (stereo not drawn) | -8.24 |
| CCc1ccc(CN(C/C=C/c2ccccc2)CCOC)nc1 | 10.2 |
| O=C(CCCc1cn[nH]c1)N1C[C@@H](CN2CCCCCC2)[C@@H](CO)C1 | 1.52 |

| SMILES | cytotoxicity at 10 µM [%] |
| --- | --- |
| COc1ccc(C(C(=O)O)N(C)CCN2CCCC2)c(C)c1 (stereo not drawn) | 3.41 |
| COCCCC1CCCCN1C(=O)c1ccc(SCCO)cc1 (stereo not drawn) | -50 |
| COc1ccc(-n2cccn2)c(CN2CCC3(CCNCC3)C2)c1 | 0.0652 |
| CC(C1CCN(Cc2c(Cl)cncc2Cl)CC1)N1CCOCC1 (stereo not drawn) | -8.68 |
| CNc1ccnc(NCC(=O)Nc2cc(C)ccc2OC)n1 | -2.9 |
| COc1cccc(Cl)c1C(C(=O)O)N(C)Cc1nnc(C)o1 (stereo not drawn) | -23.4 |
| COc1ccccc1N1CCN(C(=O)Cn2nc(C)cc2C)CC1(C)C | 9.62 |
| OC(CNc1nc(C2CCCC2)nc2c1CCNCC2)C(F)(F)F (stereo not drawn) | -4.78 |
| CC(C)c1nccc(CN2CCC(c3nc4ccccc4n3C)CC2)n1 | 7.23 |
| CCc1nnc(CNC(=O)CCN2CCN(c3cccc(C)c3)CC2)s1 | -1.82 |
| Fc1ccc(-c2noc3c2CN(CC2CC2)CC3)cc1F | -6.39 |
| CC(COc1ccccc1)NS(C)(=O)=O (stereo not drawn) | -4.05 |
| O=C(COCC1CCCO1)N1CCCN(Cc2ccccc2F)CC1 (stereo not drawn) | 2.86 |
| CN(C)CCN1CC(C(=O)N(C)Cc2cc3cc(F)ccc3[nH]2)CC1=O (stereo not drawn) | -1.03 |
| Cc1ccc(NC(=O)CNC(C)Cc2ccsc2)cc1F (stereo not drawn) | 9.17 |
| CSCCNC(=O)c1ccc(OC2CCN(CC(C)(C)C)CC2)c(Cl)c1 | -10.9 |
| Cc1nccn1-c1cccc(C2CCCN2S(=O)(=O)N(C)C)n1 (stereo not drawn) | 3.44 |
| O=C1CN(c2ccc(CNC(=O)NCCO)cc2)CCN1 | -2.38 |
| CCn1cc(CN2CCCN(C(=O)CCn3cc(C)cn3)CC2)cn1 | -2.11 |
| Cc1ccc(C(=O)NCC(O)c2cccc(F)c2)c(=O)[nH]1 (stereo not drawn) | -2.83 |
| Cc1ccc(C)c(S(=O)(=O)NC(=O)c2ccc(C)[nH]c2=O)c1 | -1.07 |
| N#CCCNC(=O)CN1CC(n2cccn2)C1 | -7.29 |
| CCn1ccnc1CN1CCN(CCOc2ccc(C#N)cc2)CC1 | -3.75 |

| SMILES | cytotoxicity at 10 µM [%] |
| --- | --- |
| CCc1cnc(CN(C)C2CCN(CC(=O)Nc3nccs3)C2)o1 (stereo not drawn) | -18.7 |
| CN(C(=O)Cc1ccccc1F)C1CCN(c2ccccn2)CC1 | -0.644 |
| Cn1cnc2c1CCN(CCS(=O)(=O)c1ccc(Cl)cc1)C2 | -6.67 |
| CC(C)c1cc(NC(=O)CN2CCCC2c2noc(C(C)C)n2)on1 (stereo not drawn) | -3.84 |
| O=C(Cc1ccccc1F)N1CCN(Cc2noc(C3CC3)n2)CC1 | -2.21 |
| COc1ccc(COCC(O)CNC(=O)c2ccc(C)c(F)c2)cc1 (stereo not drawn) | -0.584 |
| CC(CNC(=O)c1ccc(=O)[nH]n1)N1CCc2ccccc21 (stereo not drawn) | -8.93 |
| Cc1ccc(NC2CCN(C(=O)COCC(F)(F)F)CC2)nn1 | 6.38 |
| Cc1ccc(NC(=O)N(C)Cc2cnn(C)c2)cc1OCC(F)F | -0.243 |
| Fc1cccc(CN2CCC(c3cc4ncccc4cn3)CC2)c1F | -7.62 |
| Fc1ccccc1Cn1c(C2CCNCC2)cc2cccnc21 | 1.25 |
| Cc1nc2sccn2c1CNC1(c2ccccc2F)CCCC1 | 11.3 |
| CCc1ccc(CN(CCCn2ccnc2)Cc2ccc(C)s2)o1 | 3.86 |
| O=C1COC2(CCN(Cc3ccoc3)CC2)CN1c1ccsc1 | 3.09 |
| CCn1nnc2c1C(COCCN(C)C)CN(S(=O)(=O)CC)C2 (stereo not drawn) | -4.38 |
| CN(C)C(=O)C1CN(Cc2ccsc2)Cc2ccnn2C1 (stereo not drawn) | -6.75 |
| COc1cc(N2C[C@H]3CCN(CCN4CCCC4)C[C@H]3C2)ncn1 | 12 |
| Cc1cnc(N2CCC[C@@H]3CN(CC(=O)N(C)C)C[C@@H]32)nc1 | 11.4 |
| COc1ccc(CN2CCC3(CC2)CCN(CC2CC2)C3=O)cc1 | 8.18 |
| CN(C)C(=O)N1CCC2(CCCN(Cc3cnn(C)c3)C2)C1 (stereo not drawn) | 4.91 |
| Cc1cccc(CN2CCCC3(CCN(CC4CCCO4)CC3)C2)n1 (stereo not drawn) | -121 |
